Data set [1] can be described thus: Efflux ratio of apparent permeability in human Caco2 cells. The data set is classed as ADME, cell-based. The following applies: Caco-2. In short, it runs like this:
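Caco-2 human colon carcinoma monolayers. Permeability measured in both directions (apical to basolateral and basolateral to apical) under constant pH: apical pH 6.5, basolateral pH 7.4. Efflux ratio taken as Papp B→A divided by Papp A→B.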
(Caco-2 cells form a polarised layer with tight junctions and transporters.)

Data set [2] deals with T1, Prostaglandin E2 receptor EP4 subtype (Homo sapiens, UniProt P35408). In words: Displacement of [3H]PGE from human EP4 receptor expressed in HEK293 cell membranes. In short, it runs like this:
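Membrane binding assay using [3H]PGE2 with membranes from HEK-293 cells expressing human EP4. The value is expressed as Ki.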
(Loss of bound radioactivity is the signal in a displacement assay; it reports binding, not function.)

Data set [3] is described as follows: Apparent permeability from basolateral to apical side in human Caco2 cells. The format is ADME, cell-based. The following applies: Caco-2. Summed up: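 Caco-2 permeability was measured basolateral to apical under the same pH conditions as the apical-to-basolateral direction (apical 6.5, basolateral 7.4). Efflux ratio was derived from the two directions.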

In data set [4] the target is T2, Prostaglandin E2 receptor EP3 subtype (Homo sapiens, UniProt P43115).
T2 sequence (P43115 whole entry): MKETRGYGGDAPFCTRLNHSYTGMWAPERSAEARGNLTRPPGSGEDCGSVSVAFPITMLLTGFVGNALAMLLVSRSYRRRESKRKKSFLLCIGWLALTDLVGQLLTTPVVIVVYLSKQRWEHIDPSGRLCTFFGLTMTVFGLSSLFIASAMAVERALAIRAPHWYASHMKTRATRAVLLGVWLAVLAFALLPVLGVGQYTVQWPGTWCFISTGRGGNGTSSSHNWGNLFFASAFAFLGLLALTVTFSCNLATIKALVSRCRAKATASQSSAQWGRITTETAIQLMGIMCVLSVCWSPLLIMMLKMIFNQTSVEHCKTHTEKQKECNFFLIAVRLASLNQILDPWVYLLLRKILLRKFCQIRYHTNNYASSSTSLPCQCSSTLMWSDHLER
In words: Antagonist activity at human EP3 receptor.

Data set [5] in a line: Genotoxicity in CHL cells after 72 hrs using acridine orange stain by fluorescence microscopic based micronucleus test. The data set is classed as toxicity, cell-based, Cricetulus griseus. To be noted: chinese hamster.
The target of data set [6] is Prostaglandin E2 receptor EP2 subtype (Homo sapiens, UniProt P43116). In words: Antagonist activity at human EP2 receptor.
For data set [7], the target named is T3, Prostaglandin E2 receptor EP1 subtype (Homo sapiens, UniProt P34995).
T3 sequence (P34995 whole entry): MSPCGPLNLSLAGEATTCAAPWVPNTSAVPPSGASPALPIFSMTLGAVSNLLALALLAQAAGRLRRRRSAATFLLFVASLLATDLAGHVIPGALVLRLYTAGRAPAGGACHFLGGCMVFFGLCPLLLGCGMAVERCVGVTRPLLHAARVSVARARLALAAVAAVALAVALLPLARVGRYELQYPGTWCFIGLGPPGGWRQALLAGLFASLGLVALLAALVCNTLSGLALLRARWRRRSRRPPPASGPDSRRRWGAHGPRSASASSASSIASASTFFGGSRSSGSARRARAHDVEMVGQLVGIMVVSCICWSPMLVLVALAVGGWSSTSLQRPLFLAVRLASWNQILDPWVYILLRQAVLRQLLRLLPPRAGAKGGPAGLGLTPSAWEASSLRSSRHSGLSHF
In words: Antagonist activity at human EP1 receptor.

Data set [8] can be described thus: Half life in human liver microsomes. The data set is classed as ADME, microsome. On the technique in general: Liver microsomes are a subcellular fraction often used to study metabolism.
The target in data set [9] is T1, Prostaglandin E2 receptor EP4 subtype. In words: Antagonist activity at human EP4 receptor expressed in HEK293 cells assessed as inhibition of PGE2-induced cAMP level by HTS assay. The data set is classed as functional, cell-based.
The nature of data set [10]: Apparent permeability from apical to basolateral side in human Caco2 cells. The data set is classed as ADME, cell-based. To be noted: Caco-2. Summed up:
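Caco-2 monolayer permeability (Papp, apical to basolateral) was measured under constant pH, with the apical side at pH 6.5 and the basolateral side at pH 7.4.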

One may read the efflux ratio as the permeability from basolateral to apical divided by that in the opposite direction, in the common usage. Usually IC50 stands for the concentration at which inhibition is half-maximal. As usually defined, the Papp B→A is the apparent permeability from the basolateral to the apical side of a cell layer. A word on the half-life: it is how long it takes for the measured level to halve. One may read the Papp A→B as the apparent permeability from the apical to the basolateral side of a cell layer.

T1 sequence (P35408 whole entry): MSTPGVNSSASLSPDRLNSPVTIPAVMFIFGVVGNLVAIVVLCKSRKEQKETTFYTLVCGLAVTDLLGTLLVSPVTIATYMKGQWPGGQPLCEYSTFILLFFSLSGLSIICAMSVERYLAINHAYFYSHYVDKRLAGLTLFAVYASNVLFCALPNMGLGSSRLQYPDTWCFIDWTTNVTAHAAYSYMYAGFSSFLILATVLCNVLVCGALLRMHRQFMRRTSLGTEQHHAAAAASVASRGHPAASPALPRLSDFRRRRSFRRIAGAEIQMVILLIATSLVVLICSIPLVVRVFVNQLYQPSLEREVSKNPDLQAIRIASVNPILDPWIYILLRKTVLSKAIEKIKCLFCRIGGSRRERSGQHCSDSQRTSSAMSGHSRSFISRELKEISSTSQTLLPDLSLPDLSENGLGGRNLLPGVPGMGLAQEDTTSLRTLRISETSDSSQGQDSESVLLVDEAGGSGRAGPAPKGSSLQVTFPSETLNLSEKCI
Chain of Prostaglandin E2 receptor EP2 subtype (P43116 whole entry): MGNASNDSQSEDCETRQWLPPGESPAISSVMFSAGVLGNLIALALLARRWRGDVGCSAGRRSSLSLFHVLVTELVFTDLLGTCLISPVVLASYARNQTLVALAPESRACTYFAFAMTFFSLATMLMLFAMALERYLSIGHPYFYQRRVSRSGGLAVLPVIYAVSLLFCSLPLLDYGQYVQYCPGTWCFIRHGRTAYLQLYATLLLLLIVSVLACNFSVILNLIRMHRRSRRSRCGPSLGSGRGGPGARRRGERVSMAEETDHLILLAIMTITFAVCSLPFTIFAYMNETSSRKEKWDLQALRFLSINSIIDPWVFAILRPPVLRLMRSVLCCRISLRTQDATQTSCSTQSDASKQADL

On to `C[C@H](NC(=O)c1cc(Cl)cnc1Oc1cccc(C#N)c1)c1ccc(C(=O)O)cc1`, for which, in data set [1], the efflux ratio is 40. The IC50 in [2] was 0.0134 µM; in [4], over 20 µM; in [6], 3.32 µM; in data set [7], over 20 µM; in [9] it was 0.0362 µM. Moreover, the Papp B→A in data set [3] was found to be 25.8 ×10⁻⁶ cm/s. The Activity entry in [5] was “Toxic”. Further, the half-life in data set [8] is over 2 h. For the same molecule, the Papp A→B in data set [10] was 0.644 ×10⁻⁶ cm/s.
